Compound activity deposited in PubChem BioAssay by Broad Institute.
Rows were chosen to be rich in hits. Some 2.4% of all compounds tested hit in one or more screens of this group.
LGR2 antag: inhibitors of bursicon-induced Drosophila LGR2 receptor cAMP signaling; HEK293 LGR2, CRE-luciferase, bursicon-stimulated, 4 h; inhibition, % at 9.99 µM; 380,000 compounds, 0.35% hits;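 active = drop in luminescence signal, shown as inhibition above about 50% in the replicate tests, limit read from the data, passing the limit was not always enough; inconclusive = probably only some replicates passing the limit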;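 also: agonist challenge used bursicon conditioned medium at about half maximal strength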
Ecoli rRNA inh: inhibitors of bacterial rRNA selective over humanized ribosomes; E. coli WT GFP vs humanized-ribosome RFP mutants, fluorescence, 24 h; stronger effect = lower value; DMSO median 0, no signal -100; 350,000 compounds, 1.6% hits; GFP signal change (wild-type ribosome), % (concentration not given with the values);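 active = significant combined selectivity score with lowered wild-type GFP, culture density cut under 30%, mutant RFP and density less affected; inactive = any of these conditions unmet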
E-sel inducer: E-selectin induction on HUVECs; P16581; HUVEC E-selectin immunofluorescence imaging; normalized: neutral wells 0, TNF-alpha wells 100; activation, % at 7.58 µM; 260,000 compounds, 0.37% hits; AID 686992;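 active = mean E-selectin-positive cell signal at least 10% of the positive control, reached in at least 60% of replicates, without over 20% cell loss; inconclusive = no rule given, readout overlaps actives, possibly toxicity-flagged; inactive = the rest, including those meeting only one limit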
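Assay system: HUVEC primary endothelial cells. Input: 3,000 HUVEC seeded per well. Doses: one compound dose added by pin transfer. Read-out basis: % PE-positive cells. Benchmarks: TNF-alpha high, DMSO low. Detection: immunofluorescence imaging. Buffer or medium: EGM-2, gelatin.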
EWS-Fli inh: inhibitors of EWS/Fli oncoprotein transcriptional activity; A673 NR0B1-luciferase reporter, viability-normalised; inhibition, % at 12.6 µM; 350,000 compounds, 0.67% hits; AID 651661;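 active = mean inhibition of at least 50% after viability correction, with every replicate also passing that limit; inconclusive = mean reaches 50% but only one of two replicates passes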;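 also: firefly luciferase signal divided by Alamar Blue viability fluorescence both relative to DMSO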
Each line names hits and unclear results; the compound was inactive in the other large screens.

Cc1ccc(S(=O)(=O)Nc2cccc(-c3ccc(N4CCCCCC4)nn3)c2)cc1	Ecoli rRNA inh -23 (no result: E-sel inducer)
COc1ccc(S(=O)(=O)Nc2ccc3c(c2)CC(=O)N([C@@H](C)CO)C[C@@H](C)[C@@H](CN(C)C(=O)NC2CCCCC2)O3)cc1	E-sel inducer 74
C[C@@H]1CN([C@@H](C)CO)C(=O)Cc2cc(NC(=O)Nc3ccc(C(F)(F)F)cc3)ccc2O[C@H]1CN(C)CC1CCCCC1	EWS-Fli inh 59 (no result: E-sel inducer)
O=C(Nc1nnc([C@H]2C[C@H](O)[C@@H](CO)O2)s1)Nc1cccc(Cl)c1Cl	Ecoli rRNA inh -25.1
CCc1nc(=O)c(-c2ccccc2)c(C)n1-c1ccccc1	E-sel inducer 43
O=C(NC1=C(NC2CCS(=O)(=O)C2)C(=O)c2ccccc2C1=O)c1ccccc1 (stereo unspecified)	LGR2 antag 78 (no result: E-sel inducer)
CC1(C(=O)NCc2ccccc2)Cc2c(-c3ccccc3)ccnc2O1 (stereo unspecified)	EWS-Fli inh 59
COc1ccc(C(C)=O)cc1CSc1nnc(-c2ccccc2O)n1-c1ccccc1	Ecoli rRNA inh -27 (no result: E-sel inducer)
COc1ccccc1CCNC(=O)Nc1cccc([N+](=O)[O-])c1	Ecoli rRNA inh -20 (no result: E-sel inducer)
O=C(C[C@H]1C=C[C@@H](NC(=O)Nc2cc(F)ccc2F)[C@H](CO)O1)NCc1ccc2c(c1)OCO2	none (no result: EWS-Fli inh)
COc1ccccc1-c1ccc(SCc2ccc(F)cc2)nn1	Ecoli rRNA inh -31 (no result: E-sel inducer)
O=[N+]([O-])c1ccc(S(=O)Cc2ccccc2)c([N+](=O)[O-])c1 (stereo unspecified)	LGR2 antag 60
Cc1cc(Cl)n2c(nc3cc(F)c(F)cc32)c1C#N	EWS-Fli inh 58.3
CCOc1cc(/C=C2\N=C(C)OC2=O)cc(Br)c1OCCc1ccccc1	Ecoli rRNA inh -24 (no result: E-sel inducer)
CCC1CCCCN1S(=O)(=O)c1ccc(NC(=O)c2nc(S(C)(=O)=O)ncc2Cl)cc1 (stereo unspecified)	Ecoli rRNA inh -29, EWS-Fli inh 69
CC(=O)c1ccc(NC(=S)Nc2ccc3cn[nH]c3c2)cc1	none (no result: E-sel inducer)
O=C(N1CCN(Cc2ccc3c(c2)OCO3)CC1)C(Cl)(Cl)Cl	Ecoli rRNA inh -19 (no result: E-sel inducer)
CCOc1ccccc1NC(=O)C(C)SCc1ccccc1 (stereo unspecified)	none (no result: E-sel inducer)
O=C(C[C@H]1CC[C@@H](NC(=O)C2CCC2)[C@@H](CO)O1)NC1CCC1	none
COc1ccccc1CNC(=O)C[C@H]1C[C@@H]2c3cc(NC(=O)CN(C)C)ccc3O[C@@H]2[C@@H](CO)O1	none
COc1ccc2nc(NC(=S)NC(=O)c3ccco3)sc2c1	none (no result: Ecoli rRNA inh, E-sel inducer, EWS-Fli inh)
Brc1ccccc1/C=N/Nc1ccc2ccccc2n1	none
C[C@@H]1CCCCO[C@@H](CN(C)S(C)(=O)=O)[C@@H](C)CN([C@H](C)CO)C(=O)c2cc(NC(=O)CCCN(C)C)ccc2O1	E-sel inducer 49
Cc1ccccc1Nc1nc(N)nc(COC(=O)c2cccc(S(=O)(=O)NCc3ccccc3)c2)n1	none (no result: LGR2 antag, Ecoli rRNA inh)
N#CCCn1nc(Cc2cccc3ccccc23)c(C#N)c1N	none
CCC(=O)N1C[C@@H](C)[C@@H](OC)CN(C)C(=O)c2cc(NC(=O)c3cc(C)on3)ccc2OC[C@@H]1C	none
CC(C)NC(=O)NC(=O)COc1ccc(Br)cc1Br	LGR2 antag 53 (no result: E-sel inducer)
Cc1ccc(Nc2nc(-c3ccccc3)cs2)nc1	LGR2 antag 60 (no result: E-sel inducer)
CCCN1C[C@@H](C)[C@@H](OC)CN(C)C(=O)c2cc(NC(=O)c3ccccc3F)ccc2OC[C@@H]1C	none
CNC(=O)C[C@@H]1CC[C@@H]2[C@@H](COc3ccc(NS(=O)(=O)c4ccccc4C)cc3C(=O)N2C)O1	none
O=C(Nc1ccccc1Br)C1CCN(S(=O)(=O)c2cccs2)CC1	Ecoli rRNA inh -16 (no result: E-sel inducer)
O=C(CSCc1ccccc1)N/N=C/c1ccccc1OCc1ccccc1	Ecoli rRNA inh -27 (no result: E-sel inducer)
CO[C@H]1CN(C)C(=O)c2ccc(NS(=O)(=O)c3cccc(F)c3)cc2OC[C@H](C)N(C(=O)Cc2cccnc2)C[C@H]1C	none
COc1cc(/C=C/c2onc(C)c2[N+](=O)[O-])cc(OC)c1OC	none
COc1ccc(S(=O)(=O)Nc2ccc3c(c2)CC(=O)N([C@H](C)CO)C[C@H](C)[C@@H](CN(C)C(=O)NC2CCCCC2)O3)cc1	E-sel inducer 53
Cc1ccc(S(=O)(=O)Nc2ccc3c(c2)C(=O)N([C@H](C)CO)C[C@@H](C)[C@@H](CN(C)C(=O)Nc2ccccc2)OCCCC[C@@H](C)O3)cc1	none
CS(=O)(=O)c1ncc(Cl)c(C(=O)Nc2ccc3ccccc3c2)n1	EWS-Fli inh 84 (no result: LGR2 antag, E-sel inducer)
Fc1cccc(/C=N/Nc2ccc3ccccc3n2)c1	Ecoli rRNA inh -24.1 (no result: E-sel inducer)
CC(=NN1CC(=O)NC1=O)c1ccc([N+](=O)[O-])o1	Ecoli rRNA inh -38
CC(C)[C@H]1C(=O)N[C@H](c2ccccc2)CC=CC[C@@H](C)Oc2ccccc2C(=O)N1C (mixture of isomers)	none (no result: LGR2 antag, E-sel inducer, EWS-Fli inh)
c1ccc(N=Nc2ccc3cccccc2-3)cc1	Ecoli rRNA inh -20
